What was measured:
Mus musculus [1] = test: Antiinflammatory activity in NIH mouse assessed as inhibition of TPA-induced mouse ear edema at 1 umol/ear administered to right ear relative to untreated control; type: functional
Summary of the method: (§1)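 Male NIH mice, groups of 5-8, anaesthetized with Sedaphorte. Right ear got TPA 2.5 μg in 10 μL EtOH, split across both faces; left ear got EtOH only. 10 min later, test compound at 0.1 to 1.0 μmol in 20 μL Me₂CO-CH₂Cl₂ (1:1) was applied to the right ear; controls got vehicle only. Sacrificed at 4 h; a 7 mm plug was taken from each ear.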

Mus musculus [2] = test: Antiinflammatory activity in NIH mouse assessed as inhibition of TPA-induced mouse ear edema measured per ear administered to right ear relative to untreated control; type: functional, organism-based; summary of the method: as §1

IC50 (Mus musculus [2])	SMILES	inhibition (INH) (Mus musculus [1])
	C=C1[C@H](OC(C)=O)C[C@H]2C(C)(C)CCC[C@]2(C)[C@H]1C[C@@H](OC(C)=O)/C(C)=C/COC(C)=O	29.4%
0.35 µmol/ear	CCCCCCCCCCCC(=O)O[C@H]1[C@@H](O[C@]2(CO)O[C@H](CO)[C@@H](O)[C@@H]2OC(=O)C(C)C)O[C@H](CO)[C@@H](O)[C@@H]1OC(=O)C(C)C	
0.24 µmol/ear	CCCCCCCCCCCC(=O)O[C@H]1[C@@H](O[C@]2(CO)O[C@H](CO)[C@@H](O)[C@@H]2O)O[C@H](CO)[C@@H](O)[C@@H]1OC(=O)C(C)C	
0.34 µmol/ear	CCCCCCCCCCCC(=O)O[C@H]1[C@@H](O[C@]2(COC(C)=O)O[C@H](CO)[C@@H](O)[C@@H]2O)O[C@H](CO)[C@@H](O)[C@@H]1OC(=O)C(C)C	
0.26 µmol/ear	CCCCCCCCCCCC(=O)O[C@H]1[C@@H](O[C@]2(COC(C)=O)O[C@H](CO)[C@@H](O)[C@@H]2OC(=O)C(C)C)O[C@H](CO)[C@@H](O)[C@@H]1OC(=O)C(C)C	
	CC(=O)O[C@H](C[C@H]1C(C)=CC[C@H]2C(C)(C)CCC[C@]12C)/C(C)=C/CO	25.4%
0.63 µmol/ear	C=C1[C@H](O)C[C@H]2C(C)(C)CCC[C@]2(C)[C@H]1C[C@@H](O)/C(C)=C/CO [PHYSORDIN]	64.3%

SMILES	IC50 (Mus musculus [2])	inhibition (INH) (Mus musculus [1])
CC1=CC[C@H]2C(C)(C)CCC[C@]2(C)[C@H]1C[C@@H](O)/C(C)=C/CO [PHYSACOZTOMATIN]	0.49 µmol/ear	65.8%

— ChEMBL document CHEMBL1177746, “Labdanes and sucrose esters from Physalis sordida” (J Nat Prod, 2010)
